# Measurements published in ChEMBL document CHEMBL3046583, “Design, synthesis, and insecticidal activity of novel pyrazole derivatives containing α-hydroxymethyl-N-benzyl carboxamide, α-chloromethyl-N-benzyl carboxamide, and 4,5-dihydrooxazole moieties” (2012).
# Columns and labels:
# Tetranychus cinnabarinus [1] = test: Acaricidal activity against Tetranychus cinnabarinus (carmine spider mite) larvae at 600 mg/kg by leaf dip method; format: functional
# Tetranychus cinnabarinus [2] = test: Acaricidal activity against Tetranychus cinnabarinus (carmine spider mite) adults at 600 mg/kg by leaf dip method; format: functional
# Tetranychus cinnabarinus [3] = test: Acaricidal activity against Tetranychus cinnabarinus (carmine spider mite) adults at 200 mg/kg by leaf dip method; format: functional
# Helicoverpa armigera [4] = test: Stomach toxicity against third-instars Helicoverpa armigera assessed as larvicidal activity at 11 mg/kg at 25 +/- 1 degC after 3 days; format: functional
# How it was run: (§1)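 Diet-incorporation assay on third-instar larvae. Samples dissolved in acetone to the desired final concentrations; 3 mL of test solution mixed evenly into about 27 g of prepared feed, then dispensed into 24-well plates. Run in triplicate at 25 ± 1 °C. Dead/alive scoring 3 days after treatment; mortality corrected by Abbott's formula on a 0–100 scale.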
# Tetranychus cinnabarinus [5] = test: Acaricidal activity against Tetranychus cinnabarinus (carmine spider mite) eggs at 200 mg/kg by leaf dip method; format: functional, Egg
# Aphis craccivora [6] = test: Larvicidal activity against Aphis craccivora (cowpea aphid) at 200 mg/kg by leaf dip method; format: functional
# Culex pipiens pallens [7] = test: Larvicidal activity against Culex pipiens pallens (mosquito); format: functional
# Tetranychus cinnabarinus [8] = test: Acaricidal activity against Tetranychus cinnabarinus (carmine spider mite) eggs at 600 mg/kg by leaf dip method; format: functional, Egg
# Plutella xylostella [9] = test: Stomach toxicity against Plutella xylostella (diamondback moth) assessed as larvicidal activity at 200 mg/kg by leaf dip method; format: functional
# Culex pipiens pallens [10] = test: Larvicidal activity against Culex pipiens pallens (mosquito) at 2 mg/kg; format: functional
# Tetranychus cinnabarinus [11] = test: Acaricidal activity against Tetranychus cinnabarinus (carmine spider mite) larvae at 200 mg/kg by leaf dip method; format: functional
# Helicoverpa armigera [12] = test: Stomach toxicity against third-instars Helicoverpa armigera assessed as larvicidal activity at 55 mg/kg at 25 +/- 1 degC after 3 days; format: functional; how it was run: as §1
# Plutella xylostella [13] = test: Stomach toxicity against Plutella xylostella (diamondback moth) assessed as larvicidal activity at 600 mg/kg by leaf dip method; format: functional
# Helicoverpa armigera [14] = test: Stomach toxicity against third-instars Helicoverpa armigera assessed as larvicidal activity at 22 mg/kg at 25 +/- 1 degC after 3 days; format: functional; how it was run: as §1
# Helicoverpa armigera [15] = test: Stomach toxicity against third-instars Helicoverpa armigera assessed as larvicidal activity at 110 mg/kg at 25 +/- 1 degC after 3 days; format: functional; how it was run: as §1
# Aphis craccivora [16] = test: Larvicidal activity against Aphis craccivora (cowpea aphid) at 600 mg/kg by leaf dip method; format: functional
# Culex pipiens pallens [17] = test: Larvicidal activity against Culex pipiens pallens (mosquito) at 1 mg/kg; format: functional
# Culex pipiens pallens [18] = test: Larvicidal activity against Culex pipiens pallens (mosquito) at 0.5 mg/kg; format: functional
# Culex pipiens pallens [19] = test: Larvicidal activity against Culex pipiens pallens (mosquito) at 5 mg/kg; format: functional
# Helicoverpa armigera [20] = test: Stomach toxicity against third-instars Helicoverpa armigera assessed as larvicidal activity at 5.5 mg/kg at 25 +/- 1 degC after 3 days; format: functional; how it was run: as §1
# Helicoverpa armigera [21] = test: Stomach toxicity against third-instars Helicoverpa armigera assessed as larvicidal activity at 25 +/- 1 degC after 3 days; format: functional; how it was run: as §1
Compound,Activity (Tetranychus cinnabarinus [1]),Activity (Tetranychus cinnabarinus [2]),Activity (Tetranychus cinnabarinus [3]),Activity (Helicoverpa armigera [4]),Activity (Tetranychus cinnabarinus [5]),Activity (Aphis craccivora [6]),LC50 (Culex pipiens pallens [7]),Activity (Tetranychus cinnabarinus [8]),Activity (Plutella xylostella [9]),Activity (Culex pipiens pallens [10]),Activity (Tetranychus cinnabarinus [11]),Activity (Helicoverpa armigera [12]),Activity (Plutella xylostella [13]),Activity (Helicoverpa armigera [14]),Activity (Helicoverpa armigera [15]),Activity (Aphis craccivora [16]),Activity (Culex pipiens pallens [17]),Activity (Culex pipiens pallens [18]),Activity (Culex pipiens pallens [19]),other results
CCc1cc(C(=O)NC(CCl)c2ccc(Oc3ccccc3)cc2)n(C)n1 (centres undefined),40%,50%,0%,0%,40%,95%,0.35 mg/kg,50%,30%,100%,30%,100%,45%,40%,100%,100%,100%,60%,100%,–
CCc1nn(C)c(C2=NC(c3ccc(Oc4ccccc4)cc3)CO2)c1Cl (centres undefined),25%,0%,–,90%,–,60%,–,0%,20%,60%,0%,100%,90%,100%,100%,90%,0%,–,100%,Activity (Helicoverpa armigera [20]): 60%; LC50 (Helicoverpa armigera [21]): 2.8 mg/kg
CCc1nn(C)c(C(=O)NCc2ccc(C(C)(C)C)cc2)c1Cl [TEBUFENPYRAD],100%,100%,100%,–,100%,100%,0.61 mg/kg,100%,–,100%,100%,–,–,–,–,100%,70%,0%,100%,–
